ATG4B inhibitor: inhibitors of human ATG4B cysteine protease | inhibition, % at 8.33 µM | AID 504462 | ATG4B cleavage of LC3-PLA2, NBD-HPC fluorescence, 1 h | 340,000 tested, 0.51% active; in the data active = inhibition above about 40%
NR3A LBD binder: NR3A (human) ligand-binding domain modulation; AID 1259313; NR3A LBD differential scanning fluorimetry, Tm shift; 0% = protein alone, 100% = glycine-bound protein; 340,000 tested, 2.5% active; Tm shift relative to glycine control, % at 25 µM;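 active = melting temperature shift of at least 10% of the positive control shift, at one fixed dose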
NadD block: inhibitors of Staphylococcus aureus NadD; 360,000 tested, 0.78% active; purified NadD enzyme, colorimetric absorbance read-out; inhibition, % at 20 µM; AID 602399; in the data active = inhibition above about 26%
SENP1 inh: SENP1 (human) catalytic domain inhibition | 360,000 tested, 0.21% active | recombinant SENP1 catalytic domain, CyPet-SUMO1-YPet FRET cleavage | inhibition, % at 10 µM | Q9P0U3;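 active = inhibition at least 30% at 10 µM, raw YFP signal under a set limit, fluorescence ratio 0.5 to 1.5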;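 note: 0% = enzyme with DMSO and 100% = no enzyme wells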
Target sequence (Q9P0U3 419-644 limits assumed): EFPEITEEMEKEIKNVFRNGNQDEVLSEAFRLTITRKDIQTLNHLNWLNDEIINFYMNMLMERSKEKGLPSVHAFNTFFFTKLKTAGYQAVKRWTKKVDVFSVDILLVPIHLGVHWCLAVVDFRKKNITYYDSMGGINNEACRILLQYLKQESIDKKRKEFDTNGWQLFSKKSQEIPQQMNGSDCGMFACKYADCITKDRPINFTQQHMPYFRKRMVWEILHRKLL
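Assay system – human recombinant His6-tagged SENP1 catalytic domain enzyme · Input – SENP1 enzyme, 20 pM final · Buffer or medium – Tris pH 8 buffer plus EDTA, NaCl, BME, BSA, NP40, catalase · Schedule – 50 min reaction at room temperature · Technique – FRET read of cyan and yellow fluorescence · Control set – no-enzyme wells low, DMSO-plus-enzyme wells high control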
UCH37 inh: inhibitors of human deubiquitinating enzyme UCH37 | inhibition, % (no concentration beside the values) | purified proteasome/UCH37, Ub-AMC cleavage fluorescence | Q9Y5K5 | 330,000 tested, 0.33% active;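 active = mean inhibition over replicate wells above about 20%, limit read from the data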;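 note: 0% = compound-free wells with enzyme and 100% = wells lacking proteasome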
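Signal – fluorescence, ex 355 nm, em 460 nm · System – Proteasome-bound UCH37 · Input – 0.15 nM proteasome as dispensed · Timing – 30 min preincubation with enzyme, 25 min cleavage at room temperature · Read-out basis – percent inhibition of cleavage signal versus uninhibited and no-proteasome wells · Medium – Tris-HCl pH 7.4 with ATP-MgCl2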
An asterisk follows results filed as active; nt = no result shown. Sampled rows, rich in hits. Any-hit rate of the full collection: about 3.6%.

SMILES | ATG4B inhibitor | NR3A LBD binder | NadD block | SENP1 inh | UCH37 inh
COc1cc(C(=O)NCC(=O)N/N=C/c2ccc(-c3ccc([N+](=O)[O-])cc3)o2)cc(OC)c1OC | -8.0 | 13.7* | -1.6 | -27.2 | nt
O=C(CSc1nc2ccccc2s1)NNC(=O)Nc1ccc(Cl)c(Cl)c1 | -13.5 | 25.5* | 9.1 | -2.6 | 1.0
C[C@H](CO)N1C[C@H](C)[C@@H](CN(C)C(=O)Nc2ccc(C(F)(F)F)cc2)Oc2c(NC(=O)Nc3ccc4c(c3)OCO4)cccc2C1=O | -9.7 | 3.6 | -3.4 | 0.6 | 3.6
CCOC(=O)c1sc(NC(=O)Nc2ccc(Cl)cc2)cc1C | -5.0 | 27.4* | 7.4 | -1.4 | nt
COc1ccccc1C(=O)Nc1sc2c(c1C(N)=O)CCCC2 | 8.1 | 35.0* | -11.6 | -3.3 | -250.8
CC(Cc1ccccc1)=NNC(=O)c1ccccn1 | nt | nt | nt | nt | 2.6
Cc1ccc(NC(=O)c2ncn(CC(=O)NCc3nc4ccccc4[nH]3)n2)cc1C | 1.3 | 16.8* | 2.6 | 3.5 | -0.4
COc1ccc(/C=N/NC(=O)c2ccc(NC(=O)c3cccc([N+](=O)[O-])c3)cc2)c(OC)c1 | -14.8 | 18.4* | 11.0 | -1.4 | nt
O=C(NN=Cc1cc([N+](=O)[O-])ccc1O)c1cccc(N2CCCC2=O)c1 | nt | nt | nt | nt | 9.4
COc1ccc(NC(=O)c2ccc3c(c2)OCO3)cc1Cl | -8.2 | 26.1* | -4.2 | 0.9 | 0.1
COc1ccc(-c2nnc(SCC(=O)NN=Cc3ccccc3C(=O)O)n2-c2ccccc2)cc1 | nt | nt | nt | nt | 0.9
O=C(COc1ccccc1)Nc1nc2cc3c(cc2s1)OCO3 | 2.8 | 13.6* | -4.3 | 0.4 | 0.5
C[C@@H]1CN([C@@H](C)CO)C(=O)c2cc(/C=C/c3ccccc3)cnc2O[C@@H]1CN(C)S(=O)(=O)c1ccc(F)cc1 | nt | nt | 3.9 | 0.7 | nt
Cc1cc(C)c(C=NNC(=O)c2nnn(-c3nonc3N)c2CN2CCC(C)CC2)c(C)c1 | nt | nt | nt | nt | 5.6
COc1ccccc1N1CCN(C(=O)/C=C/c2c(Cl)nc3ccccn23)CC1 | -6.8 | -15.1 | -0.2 | 0.2 | 5.1
CCOc1ccc(OCCOCCOc2ccccc2Cl)cc1 | -2.7 | 17.9* | -4.2 | -1.6 | 3.1
Oc1[nH]c2ccc(Br)cc2c1N=Nc1ccc(F)cc1 | -13.2 | 29.9* | 3.3 | 13.2 | 3.0
O=[N+]([O-])c1cccc(N/N=C/c2ccc(N3CCOCC3)cc2)c1 | -14.5 | 21.9* | -2.3 | 2.0 | nt
CCCCN(CC)C(=O)c1cc2cc3ccc(Cl)cc3nc2o1 | -4.4 | 19.3* | -8.5 | -1.1 | 5.9
Cn1c(-c2ccsc2)c(-c2cccs2)c2cc(-c3ccc4cc[nH]c4c3)ccc21 | 2.8 | 10.5* | 21.3 | -4.5 | 5.5
Cc1ccc(/C=C2\SC(=S)N(CCC(=O)NNC(=O)c3ccc(O)cc3)C2=O)cc1 | -3.1 | 22.9* | 44.5* | 0.8 | 3.9
O=C(NCC1CCCO1)c1sc2ccccc2c1Cl (stereo not given) | -5.5 | 11.0* | -3.3 | -6.8 | 4.5
COc1cc(/C=C2\SC(=S)N(NS(=O)(=O)c3ccc(C)cc3)C2=O)cc(OC)c1OC | 2.6 | -5.7 | 8.3 | 2.6 | 10.9
O=c1[nH]c2ccccc2nc1-c1c[nH]c2ccccc12 | -18.4 | 39.0* | -0.2 | -18.4 | -134.3
O=C(O)CNC(=O)c1ccccc1NC(=O)c1ccco1 | 8.3 | 0.8 | 1.4 | -2.2 | 4.6
SMILES | ATG4B inhibitor | NR3A LBD binder | NadD block | SENP1 inh | UCH37 inh
COc1cccc(CNS(=O)(=O)c2cc(Br)cc3c2N(C(C)=O)C(C)C3)c1 (stereo not given) | -6.6 | 12.1* | 5.4 | 2.1 | 4.9
O=C1CSC(=S)N1N=Cc1cccnc1 | nt | nt | nt | nt | 10.4
CCOc1cc(/C=N/O)cc(Br)c1OCc1ccc(Cl)cc1 | 7.0 | 12.8* | -9.0 | 0.2 | nt
CCc1cc(C(=O)c2ccc(C)cc2)c(NC(=O)CCl)s1 | 0.0 | 1.0 | -0.3 | 0.4 | 6.4
COc1ccc(CCn2c(C)cc(C(=O)COC(=O)c3ccc(NC(=O)CC#N)cc3)c2C)cc1 | -16.4 | 7.9 | 40.2* | -47.0 | 3.0
Cc1ccccc1NC(=S)NCc1cccn1C | -9.9 | -2.4 | -0.2 | -3.4 | 4.0
CN(C)S(=O)(=O)N1CCC(Oc2cccc(C(=O)NCCC3=CCCCC3)c2)CC1 | 13.2 | -0.6 | -4.7 | 2.1 | 22.2*
CCc1ccc(N=C2NC(=O)/C(=C/c3cc(OC)c(O)c(OC)c3)S2)cc1 | -4.5 | 2.8 | -2.2 | -26.2 | 3.1
CC(=O)c1cccc(NC(=S)NCCc2ccc(Cl)cc2)c1 | 15.8 | 14.8* | -0.9 | 5.6 | 1.4
